Results published in ChEMBL document CHEMBL1795285, “Facile fabrication of promising protein tyrosine phosphatase (PTP) inhibitor entities based on 'clicked' serine/threonine-monosaccharide hybrids” (Bioorg Med Chem, 2011).
Calls of active or inactive are those of the source. No cut-off for these calls is given here.

The compounds below were run on HCT-116 (assay: Cytotoxicity against human HCT116 cells after 72 hrs by MTT assay). Conditions: HCT-116, 72 h.
Type: functional, cell-based
How it was run: (§1)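 Cells seeded at 2000/well and held 24 h at 37 °C, 5% CO2 before treatment. After a 3 h MTT incubation, medium was replaced by DMSO. Absorbance read at 550 nm against a 690 nm reference, with OD taken as proportional to viable cell number.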

Structure (SMILES) | IC50
CC(C)(C)OC(=O)N[C@@H](COCc1cn([C@@H]2O[C@H](COCc3ccccc3)[C@@H](OCc3ccccc3)[C@H](OCc3ccccc3)[C@H]2OCc2ccccc2)nn1)C(=O)O | 12.8 µM
CO[C@H]1O[C@H](Cn2cc(COC[C@H](NC(=O)OC(C)(C)C)C(=O)O)nn2)[C@@H](OCc2ccccc2)[C@H](OCc2ccccc2)[C@@H]1OCc1ccccc1 | 32.3 µM

These compounds were tested against T1, Tyrosine-protein phosphatase non-receptor type 1 (Homo sapiens, UniProt P18031) (assay: Competitive inhibition of human recombinant […] catalytic domain using pNPP substrate at 30 degC and pH 6.5 by Eadie-Hofstee plot). Conditions: not given.
T1 sequence (P18031 whole entry): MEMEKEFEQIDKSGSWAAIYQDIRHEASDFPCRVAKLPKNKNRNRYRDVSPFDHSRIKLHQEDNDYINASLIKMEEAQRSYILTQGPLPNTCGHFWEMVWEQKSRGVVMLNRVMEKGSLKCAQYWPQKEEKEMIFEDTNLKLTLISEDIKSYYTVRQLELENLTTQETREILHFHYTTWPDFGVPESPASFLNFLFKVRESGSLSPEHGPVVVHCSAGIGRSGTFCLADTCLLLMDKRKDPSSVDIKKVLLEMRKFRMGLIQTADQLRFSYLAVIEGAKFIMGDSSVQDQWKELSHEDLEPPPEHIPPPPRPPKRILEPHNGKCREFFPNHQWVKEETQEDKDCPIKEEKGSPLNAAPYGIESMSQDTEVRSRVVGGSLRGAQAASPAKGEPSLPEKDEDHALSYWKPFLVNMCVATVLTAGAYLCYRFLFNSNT
How it was run: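 For the inhibition-mode study, 30 nM PTP1B was run in 50 mM MOPS, pH 6.5, at 30 °C. pNPP was varied in twofold dilutions up to 80 mM, at several inhibitor concentrations. pNP release was read at 405 nm.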

Ki | Structure (SMILES)
3.9 µM | CC(C)(C)OC(=O)N[C@@H](COCc1cn([C@@H]2O[C@H](COCc3ccccc3)[C@@H](OCc3ccccc3)[C@H](OCc3ccccc3)[C@H]2OCc2ccccc2)nn1)C(=O)O

The compounds below were run against T2, M-phase inducer phosphatase 2 (Homo sapiens, UniProt P30305) (assay: Inhibition of human Cdc25B). Conditions: not given.
T2 sequence (P30305 whole entry): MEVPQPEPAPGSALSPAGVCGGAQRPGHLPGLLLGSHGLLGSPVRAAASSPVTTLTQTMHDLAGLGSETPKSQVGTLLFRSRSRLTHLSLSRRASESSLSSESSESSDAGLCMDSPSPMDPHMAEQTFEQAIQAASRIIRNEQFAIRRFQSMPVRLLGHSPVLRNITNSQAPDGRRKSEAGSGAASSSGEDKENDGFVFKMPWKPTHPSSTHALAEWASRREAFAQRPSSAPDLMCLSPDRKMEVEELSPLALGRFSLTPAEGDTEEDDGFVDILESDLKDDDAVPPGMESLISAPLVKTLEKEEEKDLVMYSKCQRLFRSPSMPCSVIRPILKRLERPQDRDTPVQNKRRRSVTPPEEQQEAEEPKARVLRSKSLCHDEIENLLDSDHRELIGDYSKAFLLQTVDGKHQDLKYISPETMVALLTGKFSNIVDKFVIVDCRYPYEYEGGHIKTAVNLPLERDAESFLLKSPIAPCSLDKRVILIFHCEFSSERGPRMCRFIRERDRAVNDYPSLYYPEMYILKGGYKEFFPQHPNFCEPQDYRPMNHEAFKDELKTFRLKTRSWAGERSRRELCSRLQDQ

IC50 | Structure (SMILES)
6.2 µM | CC(C)(C)OC(=O)N[C@@H](COCc1cn([C@@H]2O[C@H](COCc3ccccc3)[C@@H](OCc3ccccc3)[C@H](OCc3ccccc3)[C@H]2OCc2ccccc2)nn1)C(=O)O
8.2 µM | CO[C@H]1O[C@H](Cn2cc(COC[C@H](NC(=O)OC(C)(C)C)C(=O)O)nn2)[C@@H](OCc2ccccc2)[C@H](OCc2ccccc2)[C@@H]1OCc1ccccc1

These compounds were tested against T3, M-phase inducer phosphatase 1 (Homo sapiens, UniProt P30304) (assay: Inhibition of human CDC25A). Conditions: not given.
T3 sequence (P30304 whole entry): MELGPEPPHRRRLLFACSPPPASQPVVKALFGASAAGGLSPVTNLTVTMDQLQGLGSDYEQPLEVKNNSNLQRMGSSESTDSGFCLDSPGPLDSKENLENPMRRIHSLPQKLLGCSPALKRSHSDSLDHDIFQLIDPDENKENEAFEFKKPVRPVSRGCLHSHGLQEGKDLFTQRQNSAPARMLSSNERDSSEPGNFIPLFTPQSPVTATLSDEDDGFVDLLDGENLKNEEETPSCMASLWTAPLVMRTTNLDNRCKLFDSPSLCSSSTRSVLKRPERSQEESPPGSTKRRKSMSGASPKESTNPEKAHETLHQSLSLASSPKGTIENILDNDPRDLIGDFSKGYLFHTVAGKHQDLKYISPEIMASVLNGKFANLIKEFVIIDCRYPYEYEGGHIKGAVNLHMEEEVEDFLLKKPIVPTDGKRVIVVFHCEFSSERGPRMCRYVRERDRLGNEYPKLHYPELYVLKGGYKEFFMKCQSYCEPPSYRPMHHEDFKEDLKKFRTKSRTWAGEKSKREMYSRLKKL

IC50 | Structure (SMILES)
24.3 µM | CC(C)(C)OC(=O)N[C@@H](COCc1cn([C@@H]2O[C@H](COCc3ccccc3)[C@@H](OCc3ccccc3)[C@H](OCc3ccccc3)[C@H]2OCc2ccccc2)nn1)C(=O)O
26.8 µM | CO[C@H]1O[C@H](Cn2cc(COC[C@H](NC(=O)OC(C)(C)C)C(=O)O)nn2)[C@@H](OCc2ccccc2)[C@H](OCc2ccccc2)[C@@H]1OCc1ccccc1

The compounds below were run against T4, Tyrosine-protein phosphatase non-receptor type 11 (Homo sapiens, UniProt Q06124) (assay: Inhibition of SHP2). Conditions: not given.
T4 sequence (Q06124 whole entry): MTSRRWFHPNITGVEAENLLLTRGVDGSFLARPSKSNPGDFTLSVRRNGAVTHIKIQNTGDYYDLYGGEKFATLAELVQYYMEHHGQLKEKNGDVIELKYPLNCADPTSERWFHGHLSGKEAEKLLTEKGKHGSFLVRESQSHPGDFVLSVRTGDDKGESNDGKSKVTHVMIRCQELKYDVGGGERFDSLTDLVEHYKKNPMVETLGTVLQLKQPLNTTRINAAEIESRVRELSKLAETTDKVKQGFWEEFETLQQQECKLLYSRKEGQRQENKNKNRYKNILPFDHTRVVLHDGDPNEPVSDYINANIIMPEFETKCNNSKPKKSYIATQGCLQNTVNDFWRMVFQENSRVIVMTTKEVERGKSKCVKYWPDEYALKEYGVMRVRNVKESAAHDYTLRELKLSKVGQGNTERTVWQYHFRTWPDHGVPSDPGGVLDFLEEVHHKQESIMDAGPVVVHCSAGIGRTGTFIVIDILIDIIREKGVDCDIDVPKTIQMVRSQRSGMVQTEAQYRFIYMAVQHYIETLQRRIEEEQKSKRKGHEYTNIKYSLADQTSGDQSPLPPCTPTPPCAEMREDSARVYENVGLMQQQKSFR

IC50 | Structure (SMILES)
47.6 µM | CC(C)(C)OC(=O)N[C@@H](COCc1cn([C@@H]2O[C@H](COCc3ccccc3)[C@@H](OCc3ccccc3)[C@H](OCc3ccccc3)[C@H]2OCc2ccccc2)nn1)C(=O)O
> 120 µM | CO[C@H]1O[C@H](Cn2cc(COC[C@H](NC(=O)OC(C)(C)C)C(=O)O)nn2)[C@@H](OCc2ccccc2)[C@H](OCc2ccccc2)[C@@H]1OCc1ccccc1

Each compound was assayed against Tyrosine-protein phosphatase non-receptor type 6 (Homo sapiens, UniProt P29350) (assay: Inhibition of SHP1). Conditions: not given.
Chain of Tyrosine-protein phosphatase non-receptor type 6 (P29350 whole entry): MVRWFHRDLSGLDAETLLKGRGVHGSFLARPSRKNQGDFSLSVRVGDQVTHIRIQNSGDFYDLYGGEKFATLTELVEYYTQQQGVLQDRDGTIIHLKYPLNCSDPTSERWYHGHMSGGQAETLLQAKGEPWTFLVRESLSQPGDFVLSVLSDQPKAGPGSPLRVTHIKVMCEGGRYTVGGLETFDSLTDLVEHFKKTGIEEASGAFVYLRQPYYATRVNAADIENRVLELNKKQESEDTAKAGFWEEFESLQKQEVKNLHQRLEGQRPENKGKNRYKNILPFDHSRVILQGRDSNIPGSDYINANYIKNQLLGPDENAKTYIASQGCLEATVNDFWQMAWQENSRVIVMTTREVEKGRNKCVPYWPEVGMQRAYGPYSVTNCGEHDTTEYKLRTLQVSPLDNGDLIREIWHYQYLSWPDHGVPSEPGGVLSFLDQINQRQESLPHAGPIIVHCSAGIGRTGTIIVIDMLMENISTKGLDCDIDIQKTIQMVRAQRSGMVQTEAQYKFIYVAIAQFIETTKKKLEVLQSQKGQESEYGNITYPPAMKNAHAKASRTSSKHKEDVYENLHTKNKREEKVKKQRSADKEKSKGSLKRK

IC50 | Structure (SMILES)
40.4 µM | CC(C)(C)OC(=O)N[C@@H](COCc1cn([C@@H]2O[C@H](COCc3ccccc3)[C@@H](OCc3ccccc3)[C@H](OCc3ccccc3)[C@H]2OCc2ccccc2)nn1)C(=O)O
> 120 µM | CO[C@H]1O[C@H](Cn2cc(COC[C@H](NC(=O)OC(C)(C)C)C(=O)O)nn2)[C@@H](OCc2ccccc2)[C@H](OCc2ccccc2)[C@@H]1OCc1ccccc1

The compounds below were run against T1, Tyrosine-protein phosphatase non-receptor type 1 (assay: Inhibition of human recombinant […] catalytic domain using pNPP substrate). Conditions: not given.
How it was run: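 Recombinant human PTP1B catalytic domain (30 nM) with 2 mM pNPP in 50 mM MOPS, pH 6.5, at 30 °C. Inhibitor diluted around the estimated IC50. Initial rate taken from the early linear part of the 405 nm trace over 2 min. IC50 from nonlinear fit of % inhibition vs [I] with a Hill-coefficient equation. Means of three experiments.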

IC50 | Structure (SMILES)
5.9 µM | CC(C)(C)OC(=O)N[C@@H](COCc1cn([C@@H]2O[C@H](COCc3ccccc3)[C@@H](OCc3ccccc3)[C@H](OCc3ccccc3)[C@H]2OCc2ccccc2)nn1)C(=O)O
18.5 µM | CO[C@H]1O[C@H](Cn2cc(COC[C@H](NC(=O)OC(C)(C)C)C(=O)O)nn2)[C@@H](OCc2ccccc2)[C@H](OCc2ccccc2)[C@@H]1OCc1ccccc1

Each compound was assayed against Receptor-type tyrosine-protein phosphatase F (Homo sapiens, UniProt P10586) (assay: Inhibition of human LAR). Conditions: not given.
Chain of Receptor-type tyrosine-protein phosphatase F (P10586 whole entry): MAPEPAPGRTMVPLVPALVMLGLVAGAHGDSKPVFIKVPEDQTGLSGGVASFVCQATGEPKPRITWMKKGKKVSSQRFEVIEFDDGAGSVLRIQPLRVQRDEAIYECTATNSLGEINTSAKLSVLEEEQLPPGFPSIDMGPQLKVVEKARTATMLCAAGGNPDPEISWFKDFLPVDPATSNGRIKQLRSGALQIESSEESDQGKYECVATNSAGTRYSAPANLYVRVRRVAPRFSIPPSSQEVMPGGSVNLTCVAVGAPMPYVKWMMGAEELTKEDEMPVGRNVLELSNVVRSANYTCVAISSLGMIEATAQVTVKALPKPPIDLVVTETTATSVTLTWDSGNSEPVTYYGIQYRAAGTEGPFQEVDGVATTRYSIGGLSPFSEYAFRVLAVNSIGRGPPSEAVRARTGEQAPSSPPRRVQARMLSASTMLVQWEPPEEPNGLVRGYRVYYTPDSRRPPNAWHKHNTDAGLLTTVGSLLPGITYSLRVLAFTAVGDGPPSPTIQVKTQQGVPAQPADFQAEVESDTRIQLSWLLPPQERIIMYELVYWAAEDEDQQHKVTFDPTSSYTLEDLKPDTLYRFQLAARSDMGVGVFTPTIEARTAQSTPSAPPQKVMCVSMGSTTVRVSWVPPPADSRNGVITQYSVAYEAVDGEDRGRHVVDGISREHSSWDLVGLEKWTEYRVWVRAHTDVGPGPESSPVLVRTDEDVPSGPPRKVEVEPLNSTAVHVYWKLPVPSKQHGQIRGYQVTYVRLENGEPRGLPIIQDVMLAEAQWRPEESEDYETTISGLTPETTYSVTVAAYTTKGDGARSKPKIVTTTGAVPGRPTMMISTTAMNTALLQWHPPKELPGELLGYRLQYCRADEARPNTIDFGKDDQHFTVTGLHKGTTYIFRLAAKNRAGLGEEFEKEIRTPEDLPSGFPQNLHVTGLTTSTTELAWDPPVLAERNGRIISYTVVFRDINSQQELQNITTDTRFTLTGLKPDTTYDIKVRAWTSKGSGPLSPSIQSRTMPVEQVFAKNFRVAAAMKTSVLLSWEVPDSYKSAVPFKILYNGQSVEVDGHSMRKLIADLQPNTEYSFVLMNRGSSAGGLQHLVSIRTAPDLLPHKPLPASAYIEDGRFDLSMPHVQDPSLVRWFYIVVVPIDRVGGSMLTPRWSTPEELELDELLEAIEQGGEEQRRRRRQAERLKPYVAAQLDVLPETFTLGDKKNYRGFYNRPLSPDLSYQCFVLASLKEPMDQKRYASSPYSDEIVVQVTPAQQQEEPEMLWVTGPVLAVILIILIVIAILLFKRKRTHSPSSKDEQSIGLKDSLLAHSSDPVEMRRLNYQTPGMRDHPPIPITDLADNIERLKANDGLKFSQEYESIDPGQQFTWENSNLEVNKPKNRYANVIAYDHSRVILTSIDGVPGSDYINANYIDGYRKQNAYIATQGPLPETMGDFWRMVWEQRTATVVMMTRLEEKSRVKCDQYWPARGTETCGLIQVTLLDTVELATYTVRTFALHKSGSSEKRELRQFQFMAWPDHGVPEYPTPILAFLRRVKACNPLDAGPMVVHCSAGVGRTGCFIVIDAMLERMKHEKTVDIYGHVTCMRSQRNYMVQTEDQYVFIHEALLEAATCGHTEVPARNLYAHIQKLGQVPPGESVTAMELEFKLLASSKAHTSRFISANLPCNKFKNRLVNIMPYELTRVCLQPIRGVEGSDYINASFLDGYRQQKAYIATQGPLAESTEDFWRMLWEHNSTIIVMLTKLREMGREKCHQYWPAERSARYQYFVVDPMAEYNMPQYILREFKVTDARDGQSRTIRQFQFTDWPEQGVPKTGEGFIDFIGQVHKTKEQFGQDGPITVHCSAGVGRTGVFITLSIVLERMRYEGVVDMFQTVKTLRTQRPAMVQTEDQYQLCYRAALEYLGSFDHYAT

IC50 | Structure (SMILES)
> 120 µM | CC(C)(C)OC(=O)N[C@@H](COCc1cn([C@@H]2O[C@H](COCc3ccccc3)[C@@H](OCc3ccccc3)[C@H](OCc3ccccc3)[C@H]2OCc2ccccc2)nn1)C(=O)O
> 120 µM | CO[C@H]1O[C@H](Cn2cc(COC[C@H](NC(=O)OC(C)(C)C)C(=O)O)nn2)[C@@H](OCc2ccccc2)[C@H](OCc2ccccc2)[C@@H]1OCc1ccccc1

Each compound was assayed against T5, M-phase inducer phosphatase 2 (Homo sapiens) (UniProt P30305) (assay: Mixed type inhibition of human Cdc25B using pNPP substrate at 30 degC and pH 6.5 by Eadie-Hofstee plot). Conditions: not given.
T5 sequence (whole entry): T2 sequence (P30305 whole entry)

inhibition | Structure (SMILES)
Active | CC(C)(C)OC(=O)N[C@@H](COCc1cn([C@@H]2O[C@H](COCc3ccccc3)[C@@H](OCc3ccccc3)[C@H](OCc3ccccc3)[C@H]2OCc2ccccc2)nn1)C(=O)O

These compounds were tested on HeLa (assay: Cytotoxicity against human HeLa cells after 72 hrs by MTT assay). Conditions: not given.
Type: functional, cell-based
How it was run: as §1

Structure (SMILES) | IC50
CC(C)(C)OC(=O)N[C@@H](COCc1cn([C@@H]2O[C@H](COCc3ccccc3)[C@@H](OCc3ccccc3)[C@H](OCc3ccccc3)[C@H]2OCc2ccccc2)nn1)C(=O)O | 25.3 µM
CO[C@H]1O[C@H](Cn2cc(COC[C@H](NC(=O)OC(C)(C)C)C(=O)O)nn2)[C@@H](OCc2ccccc2)[C@H](OCc2ccccc2)[C@@H]1OCc1ccccc1 | 54.2 µM

The compounds below were run against T6, Tyrosine-protein phosphatase non-receptor type 2 (Homo sapiens, UniProt P17706) (assay: Inhibition of TCPTP). Conditions: not given.
T6 sequence (P17706 whole entry): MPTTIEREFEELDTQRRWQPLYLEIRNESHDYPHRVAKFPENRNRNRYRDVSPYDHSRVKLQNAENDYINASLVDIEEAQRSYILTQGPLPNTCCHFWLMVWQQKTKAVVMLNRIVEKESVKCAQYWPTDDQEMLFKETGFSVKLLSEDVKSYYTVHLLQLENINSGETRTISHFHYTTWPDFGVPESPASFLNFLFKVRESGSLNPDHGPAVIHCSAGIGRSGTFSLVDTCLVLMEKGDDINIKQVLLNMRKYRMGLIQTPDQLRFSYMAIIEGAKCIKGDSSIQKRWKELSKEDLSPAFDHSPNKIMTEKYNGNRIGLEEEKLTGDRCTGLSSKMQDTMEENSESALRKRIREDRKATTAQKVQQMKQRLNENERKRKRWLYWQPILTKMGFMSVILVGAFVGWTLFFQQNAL

IC50 | Structure (SMILES)
12.5 µM | CC(C)(C)OC(=O)N[C@@H](COCc1cn([C@@H]2O[C@H](COCc3ccccc3)[C@@H](OCc3ccccc3)[C@H](OCc3ccccc3)[C@H]2OCc2ccccc2)nn1)C(=O)O
89.2 µM | CO[C@H]1O[C@H](Cn2cc(COC[C@H](NC(=O)OC(C)(C)C)C(=O)O)nn2)[C@@H](OCc2ccccc2)[C@H](OCc2ccccc2)[C@@H]1OCc1ccccc1

What follows are compounds tested on A549 (assay: Cytotoxicity against human A549 cells after 72 hrs by MTT assay). Conditions: A549, 72 h.
Type: functional, cell-based
How it was run: as §1

Structure (SMILES) | IC50
CC(C)(C)OC(=O)N[C@@H](COCc1cn([C@@H]2O[C@H](COCc3ccccc3)[C@@H](OCc3ccccc3)[C@H](OCc3ccccc3)[C@H]2OCc2ccccc2)nn1)C(=O)O | 35.2 µM
CO[C@H]1O[C@H](Cn2cc(COC[C@H](NC(=O)OC(C)(C)C)C(=O)O)nn2)[C@@H](OCc2ccccc2)[C@H](OCc2ccccc2)[C@@H]1OCc1ccccc1 | 97.3 µM
